Published values of several laboratories.
Lines come from different studies, so protocols differ.
Observed: cell growth or viability

SMILES	cell line	assay	conditions	measurement	result
Cc1c(Cl)c(=O)oc2cc(OCCCC[Se]C#N)ccc12	HeLa	SRB		GI50	15 µM
COc1c(C)c2c(c(O)c1C/C=C(\C)CCC(=O)O)C(=O)OC2	Hs-578T			IC50	2.51 µM
CC(C)C[C@H](NC(=O)[C@H](CC(C)C)NC(=O)[C@@H]1CCCN1C(=O)[C@H](C)NC(=O)[C@@H](NC(=O)[C@H](C)N)C(C)C)C(=O)N[C@@H](Cc1c[nH]cn1)C(=O)N[C@@H](CO)C(=O)N[C@H](C(=O)O)[C@@H](C)OP(=O)(O)O	HeLa	MTT	72 h	IC50	1.05 µM
COC(=O)c1cc(C(C)=NNc2nc(-c3ccc(S(=O)(=O)F)cc3)cs2)ccc1O	HSF	MTT	96 h	IC50	40.5 µM
CC(N)C(O)CCCCCCCCCCCCCCC(=O)CCCCCCCC(O)C(C)N (stereo not shown)	HeLa			IC50	24.5 µM
O=C1[O][Pt]2([NH][C@@H]3CCCC[C@H]3[NH]2)[O]C1=O	SNU-449	imaging	72 h	IC50	12.9 µM
N.N.[Cl][Pt][Cl]	SU-DHL-6	ATP luminescence	72 h	IC50	7.06 µM
O=[N+]([O-])c1ccc(NCCCCN=C=S)c2nonc12	HDFa	MTT	24 h	IC50	7.6 µM
O=C1c2ccccc2-c2c3c(cc4ccnc1c24)OCO3	HeLa	MTT	75 h	IC50	15.7 µM
Cc1cc(=O)oc2cc(OCCCC[Se]C#N)ccc12	HeLa	SRB		GI50	0.98 µM
CC[C@H](C)[C@H](NC(=O)[C@@H](N)CCC(=O)O)C(=O)N[C@@H](C)C(=O)N1CCC[C@H]1C(=O)N[C@H](C(=O)N[C@@H](CC(C)C)C(=O)N[C@@H](Cc1c[nH]cn1)C(=O)N[C@@H](CO)C(=O)N[C@H](C(=O)O)[C@@H](C)OP(=O)(O)O)C(C)C	HeLa	MTT	72 h	IC50	0.96 µM
COc1cccc2c1C(=O)c1c(O)c3c(c(O)c1C2=O)CC(O)(C(=O)CO)CC3OC1CC(NC(=O)OC2C=CCCCCC2)C(O)C(C)O1 (stereo not shown)	HeLa	CCK-8	72 h	IC50	> 10 µM
O=[N+]([O-])c1ccc(NCCCCCCN=C=S)c2nonc12	HDFa	MTT	24 h	IC50	5.8 µM
